Results on one compound are retold here after ChEMBL document CHEMBL4028911, “Discovery of a Small-Molecule Bromodomain-Containing Protein 4 (BRD4) Inhibitor That Induces AMP-Activated Protein Kinase-Modulated Autophagy-Associated Cell Death in Breast Cancer” (J Med Chem, 2017).

Series [1] concerns the target T1, Bromodomain-containing protein 4 (Homo sapiens, UniProt O60885). In words: Inhibition of BRD4 in human MDA-MB-231 cells assessed as reduction in ATG13 protein expression at 3 uM up to 36 hrs by Western blot analysis. In kind it is cell-based. A digest of the protocol:
(§1)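 MCF-7 (1.5 μM) or MDA-MB-231 (3 μM) cells treated for indicated times. Adherent and floating cells lysed in RIPA with 1 mM PMSF. Equal protein run on 10-15% SDS-PAGE, blotted to PVDF, blocked in milk or BSA, HRP/ECL detection. β-actin loading control.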
Background: A western blot detects proteins with antibodies after separation by electrophoresis.

The subject of series [2] is MDA-MB-231. In words: Effect on AKT expression in human MDA-MB-231 cells at 3 uM measured up to 36 hrs by Western blot analysis. The format is ADME, cell-based. The conditions noted are these: mda-mb-231, 36 h. Summed up: (§2)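 MCF-7 (1.5 µM) or MDA-MB-231 (3 µM) cells treated for indicated times. Adherent and floating cells lysed in RIPA with 1 mM PMSF, 4°C for 1 h. Equal protein run on 10-15% SDS-PAGE, transferred to PVDF, blocked with milk or BSA, probed with primary then HRP secondary antibodies, ECL detection; β-actin as loading control.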

The target of series [3] is Bromodomain-containing protein 3 (Homo sapiens, UniProt Q15059). In words: Inhibition of recombinant human N-terminal GST-tagged BRD3 bromodomain-2 (306 to 417 residues) expressed in Escherichia coli expression system after 120 mins by TR-FRET assay. A digest of the protocol: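 TR-FRET bromodomain binding. Recombinant BRD domain, BET ligand and test agent in 20 μl assay buffer with 1% DMSO final. Incubated 120 min at room temperature. Blank lacks BET ligand.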
Bromodomain-containing protein 3, sequence (Q15059 whole entry, the tested form may be a part): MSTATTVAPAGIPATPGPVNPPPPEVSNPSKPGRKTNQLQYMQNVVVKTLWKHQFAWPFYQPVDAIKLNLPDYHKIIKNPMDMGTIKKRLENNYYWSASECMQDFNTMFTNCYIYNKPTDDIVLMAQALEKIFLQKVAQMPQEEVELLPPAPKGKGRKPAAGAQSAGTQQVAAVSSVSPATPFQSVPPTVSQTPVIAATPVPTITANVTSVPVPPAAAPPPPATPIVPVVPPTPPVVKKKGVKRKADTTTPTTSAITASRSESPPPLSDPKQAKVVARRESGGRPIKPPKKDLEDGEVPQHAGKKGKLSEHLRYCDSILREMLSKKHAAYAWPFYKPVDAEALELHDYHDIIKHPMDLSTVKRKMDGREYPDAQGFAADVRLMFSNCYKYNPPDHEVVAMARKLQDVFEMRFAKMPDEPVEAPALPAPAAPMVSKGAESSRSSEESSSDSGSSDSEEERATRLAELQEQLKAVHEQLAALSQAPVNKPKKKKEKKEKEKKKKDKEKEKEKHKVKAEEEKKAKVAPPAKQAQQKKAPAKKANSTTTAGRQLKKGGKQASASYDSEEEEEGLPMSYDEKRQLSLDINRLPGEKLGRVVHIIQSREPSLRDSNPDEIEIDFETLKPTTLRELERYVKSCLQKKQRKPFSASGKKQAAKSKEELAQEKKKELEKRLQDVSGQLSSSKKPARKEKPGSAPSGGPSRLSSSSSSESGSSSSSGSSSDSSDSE

The subject of series [4] is MCF7. In words: Induction of autophagy in human MCF7 cells assessed as increase in LC3B puncta at 1.5 uM after 24 hrs by DAPI-staining based immunocytochemistry. In kind it is functional, cell-based. A digest of the protocol:
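MCF-7 cells treated with 1.5 µM for 24 h and blocked with 1.5% goat serum in PBS. Incubated overnight at 4°C with anti-LC3B (1:200) in PBS/1% BSA, then FITC secondary for 1 h at room temperature. Nuclei counterstained with DAPI; LC3B puncta imaged.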

Series [5] deals with T1, Bromodomain-containing protein 4. In words: Inhibition of BRD4 in human MCF7 cells assessed as downregulation of AKT phosphorylation at thr308 at 1.5 uM measured up to 36 hrs by Western blot analysis. The format is cell-based. A digest of the protocol:
as §1

For series [6], the system named is MDA-MB-231. Briefly: Effect on mTOR expression in human MDA-MB-231 cells at 3 uM measured up to 36 hrs by Western blot analysis. The format is ADME, cell-based. The conditions noted are these: mda-mb-231, 36 h. A digest of the protocol:
as §2

For series [7], the system named is MDA-MB-231. Briefly: Inhibition of BRD4 protein expression in human MDA-MB-231 cells at 3 uM measured up to 36 hrs by Western blot analysis. The format is functional, cell-based. Summed up: as §1
For series [8], the system named is MCF7. In words: Effect on mTOR expression in human MCF7 cells at 1.5 uM measured up to 36 hrs by Western blot analysis. In kind it is ADME, cell-based. The conditions noted are these: mcf7, 36 h. A digest of the protocol:
as §2

For the next series, the species on record is Homo sapiens. In words: Effect on p53 interaction with AMPK in human MDA-MB-231 cells at 3 uM by co-immunoprecipitation assay. In kind it is cell-based. Summed up:
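Cells left untreated or treated, then lysed in RIPA (40 mM Tris-HCl pH 7.5, 150 mM NaCl, 0.5% NP-40, protease inhibitors, 5% glycerol, 10 mM NaF). Lysates incubated overnight at 4°C with BRD4 or p53 antibodies plus protein A/G beads, washed 3 times, resolved on 10% SDS-PAGE. Blots probed for p53 and AMPKα; inputs checked for BRD4, p53 and AMPKα.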

The subject of series [9] is MDA-MB-231. Briefly: Antitumor activity against human MDA-MB-231 cells xenografted in ig dosed nude BALB/c mouse assessed as tumor growth inhibition administered once a day for 27 days measured every 3 days relative to control. In kind it is functional, organism-based. Summed up:
(§3)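 Female BALB/c nude mice, 6-8 weeks, 20-22 g, injected subcutaneously with 5×10^6 MCF-7 or MDA-MB-231 cells. At 100 mm³ tumor volume (V = L×W²/2), split into four groups: 25, 50 or 100 mg/kg intragastric once daily for 24 or 27 days, or vehicle. Tumor volume and body weight measured every 3 days; tumors excised and weighed at end. MCF-7 n=7, MDA-MB-231 n=6 per group.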
For orientation: In xenograft studies the graft and the host belong to different species.

For series [10], the system named is MDA-MB-231. In words: Induction of autophagy in human MDA-MB-231 cells assessed as downregulation of p62/SQSTM1 expression at 3 uM in presence of ATG5 siRNA by Western blot analysis. The format is functional, cell-based.
Series [11] has as its system Mus musculus. Briefly: Toxicity in BALB/c mouse xenografted with human MDA-MB-231 cells assessed as effect on body weight at 25 to 100 mg/kg, ig administered once a day for […] measured every 3 days. The conditions noted are these: in vivo, po. In kind it is organism-based. Summed up: (§4)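 Female BALB/c nude mice (6-8 weeks, 20-22 g) with subcutaneous MCF-7 or MDA-MB-231 xenografts (5×10^6 cells). At 100 mm3, given 25, 50 or 100 mg/kg intragastrically once daily, or vehicle, for 24 or 27 days. Body weight recorded every 3 days. MCF-7 n=7, MDA-MB-231 n=6 per group.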

In series [12] the test system is Mus musculus. Briefly: Toxicity in BALB/c mouse xenografted with human MCF7 cells assessed as effect on body weight at 25 to 100 mg/kg, ig administered once a day for 24 days measured every 3 days. In kind it is organism-based. The conditions noted are these: in vivo, po. A digest of the protocol: as §4
For series [13], the system named is Mus musculus. Briefly: In vivo inhibition of c-Myc expression in BALB/c mouse xenografted with human MDA-MB-231 cells at 100 mg/kg, ig administered once a day for 27 days by Western blot analysis. In kind it is functional, organism-based. A digest of the protocol: (§5)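 Tumor tissues excised from MCF-7 or MDA-MB-231 xenograft mice were lysed and analysed by western blot for BRD4, c-Myc, LC3 and cleaved caspase-3.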

The target in series [14] is T1, Bromodomain-containing protein 4. In words: Inhibition of BRD4 in human MDA-MB-231 cells assessed as induction of AMPKalpha phosphorylation at thr172 at 3 uM measured up to 36 hrs by Western blot analysis. In kind it is cell-based. Summed up: as §1
Series [15] has the same target. Briefly: Inhibition of BRD4 in human MCF7 cells assessed as downregulation of c-Myc expression at 1.5 uM measured up to 36 hrs by Western blot analysis. In kind it is cell-based. Summed up: as §1
Series [16] concerns MCF7. In words: Induction of autophagy in GFP-LC3 fused human MCF7 cells assessed as increase in LC3 puncta at 1.5 uM by fluorescence microscopy. The format is functional, cell-based. A digest of the protocol: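 MCF-7 or MDA-MB-231 cells transfected with eGFP-LC3 plasmid, then treated with 1.5 or 3 µM respectively for 24 h. LC3 puncta viewed by fluorescence microscopy.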

Series [17] relates to MCF7. In words: Antitumor activity against human MCF7 cells xenografted in nude BALB/c mouse assessed as tumor growth inhibition at 25 to 100 mg/kg, ig administered once a day for 24 days measured every 3 days relative to control. The format is functional. Summed up:
as §3

Series [18] concerns MDA-MB-231. Briefly: Induction of autophagy in human MDA-MB-231 cells assessed as downregulation of p62/SQSTM1 expression at 3 uM measured up to 36 hrs by Western blot analysis. The format is functional, cell-based. A digest of the protocol:
as §2

Series [19] concerns Mus musculus. Briefly: In vivo inhibition of BRD4 expression in BALB/c mouse xenografted with human MDA-MB-231 cells at 100 mg/kg, ig administered once a day for 27 days by Western blot analysis. In kind it is functional, organism-based. Summed up: as §5
Series [20] concerns the target T1, Bromodomain-containing protein 4. Briefly: Inhibition of BRD4 in human MDA-MB-231 cells assessed as downregulation of AKT phosphorylation at thr308 at 3 uM measured up to 36 hrs by Western blot analysis. In kind it is cell-based. Summed up: as §1

Activity calls are given as the source filed them. No cut-off for these calls is given here.

In the case of `Cc1cc(-c2nc3sc4c(c3c(=O)[nH]2)CCN(C)C4)cc(C)c1O`, the inhibition entry (in series [1]; in [5]; in the series on MDA-MB-231 [7]; in series [14]; in [15]; in series [20]) was “Active” each time. The Activity entry in the series with MDA-MB-231 [2], with MDA-MB-231 [6], with MCF7 [8], in the series with Mus musculus [11] and in the series with Mus musculus [12] was “Non-Toxic” in each case. The IC50 – broadly, the midpoint of a concentration-inhibition curve – in series [3] was over 100 µM. Also, the outcome in the series on MCF7 [4], in the series on Mus musculus [13], in the series with MCF7 [16], in the series with MDA-MB-231 [18] and in the series with Mus musculus [19] was Active. The result in the series filed under Homo sapiens and with MDA-MB-231 [10] was inactive. Besides, the TGI result was “Dose-dependent effect” in the series with MDA-MB-231 [9] and 80% in the series on MCF7 [17].
